1 compound from ChEMBL document CHEMBL4308887, “Synthesis and biological evaluation of clovamide analogues with catechol functionality as potent Parkinson's disease agents in vitro and in vivo” (Bioorg Med Chem Lett, 2019) can be followed below.

Each structure is given as a SMILES string. Activity calls are given as the source filed them. No cut-off for these calls is given here.

Series [1] has as its system SH-SY5Y. The experiment in a line: Neuroprotection against H2O2-induced cell death in human SH-SY5Y cells at 100 uM preincubated for 6 hrs followed by H2O2 addition and measured after 24 hrs by MTT assay relative to control. In kind it is functional. The essentials: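 Human SH-SY5Y neuroblastoma cells pretreated with compound at 100 μM for 6 h, then exposed to 600 μM H₂O₂ for 24 h; viability read by MTT and expressed as protection rate relative to untreated control. DMSO below 0.1% in all groups. Primary single-concentration screen; three independent experiments.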

Series [2] concerns SH-SY5Y. The experiment in a line: Protection against H2O2-induced morphological changes in human SH-SY5Y cells at 1 to 10 uM preincubated for 6 hrs followed by H2O2 addition and measured after 24 hrs by inverted microscopic analysis. In kind it is functional, cell-based. The gist of the method:
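Cell morphology under inverted microscope after pretreatment and 600 μM H₂O₂; DMSO below 0.1%.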

Series [3] relates to SH-SY5Y. In words: Protection against H2O2-induced oxidative stress in human SH-SY5Y cells assessed as reduction in reactive oxygen species level preincubated for 6 hrs followed by H2O2 addition and measured after 24 hrs by DHE dye based flow cytometry. In kind it is functional, cell-based. A general note: In flow cytometry, cells or beads pass a laser one at a time.
Series [4] relates to SH-SY5Y. In words: Protection against H2O2-induced apoptosis in human SH-SY5Y cells assessed as viable cells at 1 uM preincubated for 6 hrs followed by H2O2 addition and measured after 24 hrs by Annexin V-FITC/propidium iodide staining based flow cytometry (reference value: 12.4%). The class given is functional. The settings on record: read-out: Activity.
Series [5] relates to SH-SY5Y. The experiment in a line: Protection against H2O2-induced apoptosis in human SH-SY5Y cells assessed as viable cells at 10 uM preincubated for 6 hrs followed by H2O2 addition and measured after 24 hrs by Annexin V-FITC/propidium iodide staining based flow cytometry (reference value: 12.4%). The class given is functional. The settings on record: read-out: Activity.
The subject of series [6] is SH-SY5Y. The experiment in a line: Protection against H2O2-induced apoptosis in human SH-SY5Y cells assessed as early apoptotic cells at 10 uM preincubated for 6 hrs followed by H2O2 addition and measured after 24 hrs by Annexin V-FITC/propidium iodide staining based flow cytometry (reference value: 6.6%). In kind it is functional.
The test system of series [7] is SH-SY5Y. The experiment in a line: Protection against H2O2-induced apoptosis in human SH-SY5Y cells assessed as late apoptotic cells at 10 uM preincubated for 6 hrs followed by H2O2 addition and measured after 24 hrs by Annexin V-FITC/propidium iodide staining based flow cytometry (reference value: 3.5%). In kind it is functional.
The subject of series [8] is SH-SY5Y. The experiment in a line: Induction of apoptosis in non-stimulated human SH-SY5Y cells assessed as late apoptotic cells at 10 uM measured after 6 hrs by Annexin V-FITC/propidium iodide staining based flow cytometry (reference value: 2.3%). In kind it is cell-based.
Series [9] concerns SH-SY5Y. The experiment in a line: Induction of apoptosis in non-stimulated human SH-SY5Y cells assessed as necrotic cells at 10 uM measured after 6 hrs by Annexin V-FITC/propidium iodide staining based flow cytometry (reference value: 0.6%). In kind it is cell-based.
For series [10], the system named is SH-SY5Y. The experiment in a line: Protection against H2O2-induced apoptosis in human SH-SY5Y cells assessed as decrease in cleaved caspase3 expression preincubated for 6 hrs followed by H2O2 addition and measured after 24 hrs by Western blot analysis. The class given is functional, cell-based. The essentials:
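Western blot of Bax, Bcl-2 and cleaved caspase-3 in SH-SY5Y after pretreatment (1, 10 μM) and 600 μM H₂O₂. β-actin internal standard; Bax/Bcl-2 ratio from densitometry. Mean ± S.E.M., three independent experiments.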
A general note: In western blotting, separated proteins are transferred to a membrane and probed.

For series [11], the system named is SH-SY5Y. In words: Induction of apoptosis in non-stimulated human SH-SY5Y cells assessed as effect on cleaved caspase3 expression at 1 to 10 uM measured after 6 hrs by Western blot analysis. In kind it is cell-based. The gist of the method:
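Bax, Bcl-2 and cleaved caspase-3 measured by western blot in SH-SY5Y cells given 1 alone, with β-actin as internal standard. Mean ± S.E.M. of three independent experiments.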

For series [12], the system named is Mus musculus. The experiment in a line: Anti-parkinson's activity in MPTP-induced C57Bl/6 mouse model of Parkinson's disease assessed as restoration of motor ability by measuring increase in time spent on rota-rod at 10 to 20 mg/kg, ig pretreated for 10 days followed by MPTP challenge measured 4 to 72 hrs post MPTP addition for 3 mins by rota rod test. The class given is functional, organism-based. The gist of the method:
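MPTP-intoxicated mice given 1 orally at 10 or 20 mg/kg. Time retained on a rotating rod recorded 4, 24, 48 and 72 h after MPTP. Mean ± S.D., n = 6 mice/group.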
(In general: In the rotarod test animals must keep their balance on a rotating rod.)

For series [13], the system named is Mus musculus. In words: Anti-parkinson's activity in MPTP-induced C57Bl/6 mouse model of Parkinson's disease assessed as increase in tyrosine hydroxylase expression in substantia nigra at 10 to 20 mg/kg, ig pretreated for 10 days followed by MPTP challenge measured 10 days post MPTP addition by Western blot analysis. In kind it is functional, organism-based. The essentials: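 Tissue taken 10 days after MPTP injection from mice dosed orally with 1 (10 or 20 mg/kg). TH in SNpc and striatum by western blot, and by DAB immunostaining. Three of the mice per group analysed. Mean ± S.D., n = 6 mice/group.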

Series [14] deals with Mus musculus. In words: Anti-parkinson's activity in MPTP-induced C57Bl/6 mouse model of Parkinson's disease assessed as increase in SOD activity in striatum administered intragastrically pretreated for 10 days followed by MPTP challenge measured 10 days post MPTP addition by xanthine oxidase method. The class given is functional, organism-based. The gist of the method: (§1)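 Striatum and SNpc from MPTP-treated mice dosed orally with 1 at 10 or 20 mg/kg. MDA level and SOD activity measured. Mean ± S.D., n = 6 mice/group.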

Series [15] relates to Mus musculus. The experiment in a line: Anti-parkinson's activity in MPTP-induced C57Bl/6 mouse model of Parkinson's disease assessed as reduction in MDA level in substantia nigra administered intragastrically pretreated for 10 days followed by MPTP challenge measured 10 days post MPTP addition by thiobarbituric acid method. The class given is functional, organism-based. The gist of the method:
as §1

A short description of series [16]: Volume of distribution at steady state in Sprague-Dawley rat at 25 mg/kg, po by LC-MS/MS analysis. In kind it is ADME, organism-based. To be noted: in vivo. The gist of the method:
(§2)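 Male Sprague–Dawley rats (n = 3) dosed i.v. 5 mg/kg (5% DMSO, 2% F68, 93% saline) or p.o. 25 mg/kg (0.5% methylcellulose, 1% Tween 80). Orbital blood at 0.083–24 h (12 points). Plasma concentration–time profiles gave Cl, Vdss, AUC, T1/2, Tmax, Cmax, MRT and absolute F.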

Series [17] in a line: AUC (0 to infinity) in Sprague-Dawley rat at 25 mg/kg, po by LC-MS/MS analysis. The class given is ADME, organism-based. More on the design: dose 25 mg/kg, time infinity, route oral. To be noted: in vivo. The gist of the method:
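Male Sprague–Dawley rats (n = 3) got a single oral dose of 25 mg/kg in 0.5% methylcellulose with 1% Tween 80. AUC0-∞ came from the plasma concentration–time profile, reported as mean ± SD.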

The nature of series [18]: Oral bioavailability in Sprague-Dawley rat at 25 mg/kg by LC-MS/MS analysis. In kind it is ADME, organism-based. The settings on record: in vivo. The gist of the method: as §2
The nature of series [19]: Activation of PI3K/Akt/mTOR signaling in human SH-SY5Y cells assessed as up regulation of HO-1 expression at 10 uM after 24 hrs by Western blot analysis relative to control. The class given is cell-based. The gist of the method: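 HO-1 western blot in SH-SY5Y cells incubated 24 h with 1 at 0.1, 1 or 10 μM, without H₂O₂. Band densitometry expressed as % of control. Mean ± S.E.M. from three independent experiments.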

Series [20] in a line: Activation of PI3K/Akt/mTOR signaling in human SH-SY5Y cells assessed as increase in AKT phosphorylation after 5 to 360 mins by Western blot analysis. The class given is cell-based. The gist of the method: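 SH-SY5Y cells, unstimulated, exposed to 1 for 5, 15, 30, 60, 120, 240 or 360 min. Phospho-AKT and phospho-mTOR measured by western blot, reported as p-AKT/t-AKT and p-mTOR/t-mTOR ratios after densitometry. Mean ± S.E.M. of three independent experiments.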

One may read the AUC as the area under the concentration-time curve, a measure of exposure. Low values mean less exposure, high ones more exposure. By bioavailability is commonly meant dose-corrected exposure relative to a reference, in per cent. Low values mean little systemic uptake, high ones much systemic uptake. Regarding `COC(=O)[C@H](Cc1ccccc1)NC(=O)/C=C/c1ccc(O)c(O)c1` [N-CAFFEOYL-PHENYLALANINE METHYL ESTER], the Activity was more than 50% with SH-SY5Y [1]; “Dose-dependent effect” in the series on SH-SY5Y [3]; 4.5% in the series on SH-SY5Y [6]; 1.5% in the series with SH-SY5Y [7]; 2.7% in the series with SH-SY5Y [8]; 1.1% in the series with SH-SY5Y [9]. Besides, the Activity result in the series on SH-SY5Y [10] is “Dose-dependent effect”; in the series on SH-SY5Y [11], “Non-Toxic”; in the series on Mus musculus [14], “Dose-dependent effect”; with Mus musculus [15], “Dose-dependent effect”; in series [19] it was 206%. Besides, the outcome (with SH-SY5Y [2]; in the series with Mus musculus [12]; with Mus musculus [13]; in series [20]) was Active. Further, in the series on SH-SY5Y [4], the viability at 1 µM was 72%. The viability at 10 µM in the series with SH-SY5Y [5] is 89.8%. The compound also had a Vdss in series [16] of 5.98 L/kg. The compound also had an AUC in series [17] of 2495.56 ng·h/mL. Moreover, in [18], the bioavailability amounted to 15.2%.
